Results gathered from unrelated publications.
Compare with care: the assays were run in different laboratories.

`Cc1ccc([N+](=O)[O-])cc1S(=O)(=O)n1c(C)nc2ccccc21` gave a concentration of 3100 nM (mouse, liver; intraperitoneal, 30 mg/kg, 24 h).
With `COc1cc(C)c(Sc2cnc(NC(=O)c3ccc(N4CCN(CCCCCCCNC(=O)COc5cccc6c5C(=O)N(C5CCC(=O)NC5=O)C6=O)CC4)cc3)s2)cc1C(=O)N1CCN(C(C)=O)CC1` (stereo not drawn) the concentration was about 100 nM (male C57BL/6 mouse, plasma; intraperitoneal, 10 mg/kg, 8 h, single dose).
`O=C(O)C1CCN(c2ncc(-c3ccc4c(c3)OCCCO4)s2)CC1` gave a concentration of 5990 ng/mL (male Swiss mouse, plasma; oral, 30 mg/kg, 2 h, single dose).
With `CC(C)(Nc1nc(-c2ccccn2)nc2ccccc12)c1ccccn1` the concentration was 4740 ng/mL (female BALB/c mouse, plasma; oral, 50 mg/kg, 1 h).
`Cc1c2ccnc(C(=O)N[C@H](C)CN(C)C)c2cc2c3cc(O)ccc3n(C)c12` has a concentration of 80 nM (male C57BL/6 mouse, plasma; intraperitoneal, 10 mg/kg, 2 h, single dose).
With `CC(C)Oc1cccc(-c2cnc(N3CCC(C(N)=O)CC3)s2)c1` the concentration was 20.6 ng/mL (male Swiss mouse, plasma; oral, 30 mg/kg, 24 h, single dose).
With `O=S(=O)(c1cccc(C(F)(F)F)c1)N1CCc2ccc(OCc3c(F)cncc3Cl)cc21` the concentration was 210 nM (mouse, plasma; intraperitoneal, 10 mg/kg, 4 h).
For `c1ccc(-c2nc(N3CCC(c4ccccn4)C3)c3ccccc3n2)nc1` (stereo not drawn), the concentration was 2730 ng/mL (female BALB/c mouse, plasma; oral, 50 mg/kg, 2 h).
`CC(C)CN(C[C@@H](O)[C@H](Cc1ccccc1)NC(=O)O[C@H]1CO[C@H]2OCC[C@H]21)S(=O)(=O)c1ccc(N)cc1` has a concentration of 1.85 ng/g (BALB/c mouse, brain; intravenous, 25 mg/kg, 6 h).
`O=S(=O)(c1cccc(C(F)(F)F)c1)N1CCc2ccc(OCc3c(Cl)cncc3Cl)cc21` gave a concentration of 620 nM (mouse, plasma; intraperitoneal, 10 mg/kg, 4 h).
With `CC(C)Cc1nn(C)c(=O)c2c(SCCCO)n(Cc3cccc4ccccc34)cc12` the concentration was 0 nM (mouse, lung; intraperitoneal, 20 mg/kg, 7 days, single dose).
For `O=c1nc(N2CCN(CC3CCCCC3)CC2)sc2c([N+](=O)[O-])cc(C(F)(F)F)cc12`, the concentration was 2830 ng/mL (CD-1 mouse, lung; intravenous, 10 mg/kg, 15 min).
The concentration of `COc1cc(F)c([C@@H]2CNC(=O)[C@H]2NC(=O)Nc2ccccc2)c(F)c1` is reported as 107 nM (C57BL/6 mouse, plasma; oral, 3 mg/kg, 1 h).
The concentration of `O=c1cc(-c2ccccc2)oc2c(O)c(O)ccc12` is reported as 24 ng/mL (male CD-1 mouse, plasma; oral, 50 mg/kg, 4 h).
`Cc1ccc(-c2cccc3cnc(Nc4ccc(C(=O)N5CCOCC5)cc4)nc23)cn1` gave a concentration of 0 nM (mouse, brain; intraperitoneal, 10 mg/kg, 2 h).
For `O=S(=O)(c1ccc(-c2ccc3nccc(Nc4ccncn4)c3c2)cc1)N1CCOCC1`, the concentration was 2.16 ng/mL (female BALB/c mouse, plasma; intraperitoneal, 10 mg/kg, 8 h).
For `COc1ccc2[nH]c3c(C)c4ccnc(C(=O)N[C@H](C)CN(C)C)c4cc3c2c1`, the concentration was 40 nM (male C57BL/6 mouse, plasma; intraperitoneal, 10 mg/kg, 2 h, single dose).
For `O=S(=O)(c1cccc(C(F)(F)F)c1)N1c2cc(OCc3c(Cl)cncc3Cl)ccc2CC1C(F)(F)F` (stereo not drawn), the concentration was 160 nM (mouse, plasma; intraperitoneal, 10 mg/kg, 4 h).
